Laboratory results from ChEMBL document CHEMBL3808332, “Identification of novel aminopiperidine derivatives for antibacterial activity against Gram-positive bacteria” (Bioorg Med Chem Lett, 2016).
pIC50: −log10 of the molar value. ≈ marks a conversion by molar mass, not a printed value.

Experiments:
Staphylococcus aureus [1] = experiment: Antibacterial activity against methicillin-resistant Staphylococcus aureus after 24 hrs by microdilution method; format: functional
Enterococcus faecium [2] = experiment: Antibacterial activity against vancomycin-resistant Enterococcus faecium after 24 hrs by microdilution method; format: functional
Enterococcus faecalis = experiment: Antibacterial activity against vancomycin-resistant Enterococcus faecalis after 24 hrs by microdilution method; format: functional
Streptococcus pneumoniae [3] = experiment: Antibacterial activity against Penicillin-resistant Streptococcus pneumoniae after 24 hrs by microdilution method; format: functional
Escherichia coli = experiment: Antibacterial activity against Escherichia coli after 24 hrs by microdilution method; format: functional
Pseudomonas aeruginosa = experiment: Antibacterial activity against Pseudomonas aeruginosa after 24 hrs by microdilution method; format: functional
Staphylococcus aureus [4] = experiment: Antibacterial activity against methicillin-resistant Staphylococcus aureus infected in po dosed mouse model assessed as inhibition of systemic infection administered bid for 3 days; format: functional; conditions: 72 h
In short: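 Normal mice (n = 6/group) given a systemic ip challenge with a standard MRSA strain at 2 × 10⁸ CFU per mouse. Oral treatment twice daily for 3 days. Survival was scored at day 7, and ED50 with 95% CI was derived by probit analysis.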

Enterococcus faecium [5] = experiment: Antibacterial activity against vancomycin-resistant Enterococcus faecium infected in po dosed immunosuppressed mouse model assessed as inhibition of systemic infection administered bid for 3 days; format: functional; conditions: 72 h
In short: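 Immunosuppressed mice (n = 6/group) received a systemic ip infection with a standard vancomycin-resistant E. faecium strain at 1 × 10⁹ CFU per mouse. Dosing was oral, BID, for 3 days. ED50 and 95% CI came from probit analysis of day-7 survival.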

Streptococcus pneumoniae [6] = experiment: Antibacterial activity against Penicillin-resistant Streptococcus pneumoniae yonsei 15 infected in po dosed immunosuppressed mouse model assessed as inhibition of pulmonary infection administered bid for 3 days; format: functional; conditions: yonsei 15, po, 72 h
In short: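 Lung infection in immunosuppressed mice (n = 6/group) by intranasal inoculation with penicillin-resistant S. pneumoniae Yonsei15 at 1 × 10⁶ CFU per mouse. Treatment was oral, twice daily for 3 days. Day-7 survival was analysed by probit to give ED50 and 95% CI.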

Peptide deformylase = target: T1, Peptide deformylase (Staphylococcus aureus, UniProt P68826); experiment: Inhibition of Staphylococcus aureus PDF using formyl-methionine-alanine-serine as substrate assessed as increase in NADH levels by microtiter ELISA
T1 sequence (P68826 whole entry): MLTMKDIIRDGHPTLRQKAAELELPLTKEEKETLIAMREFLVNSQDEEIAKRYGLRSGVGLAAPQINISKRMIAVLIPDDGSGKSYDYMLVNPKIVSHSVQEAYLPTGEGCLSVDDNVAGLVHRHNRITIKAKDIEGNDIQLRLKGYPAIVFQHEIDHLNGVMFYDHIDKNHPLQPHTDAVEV

[7] = target: T2, Peptide deformylase (Staphylococcus aureus) (UniProt P68826); experiment: Inhibition of Staphylococcus aureus PDF using formyl-methionine-alanine-serine as substrate assessed as increase in NADH levels at 100 nM by microtiter ELISA
T2 sequence (whole entry): T1 sequence (P68826 whole entry)

[8] = target: T2, Peptide deformylase (Staphylococcus aureus); experiment: Inhibition of Staphylococcus aureus PDF using formyl-methionine-alanine-serine as substrate assessed as increase in NADH levels at 30 nM by microtiter ELISA
[9] = target: T2, Peptide deformylase (Staphylococcus aureus); experiment: Inhibition of Staphylococcus aureus PDF using formyl-methionine-alanine-serine as substrate assessed as increase in NADH levels at 10 nM by microtiter ELISA
[10] = target: T2, Peptide deformylase (Staphylococcus aureus); experiment: Inhibition of Staphylococcus aureus PDF using formyl-methionine-alanine-serine as substrate assessed as increase in NADH levels at 3 nM by microtiter ELISA
[11] = Plasma clearance in iv/po dosed mouse by LC-MS/MS analysis; format: ADME, organism-based
In short: (§1)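 Mice, n = 3–5 per group, given the compound intravenously and orally. Plasma pharmacokinetic parameters were derived: total plasma clearance, steady-state volume of distribution, apparent terminal elimination half-life, Tmax after oral dosing, and absolute oral bioavailability (%F).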

[12] = Volume of distribution at steady state in iv/po dosed mouse plasma by LC-MS/MS analysis; format: ADME, organism-based; conditions: read-out: Vdss; in short: as §1
[13] = Apparent terminal half life in iv/po dosed mouse plasma by LC-MS/MS analysis; format: ADME, organism-based; conditions: read-out: betat1/2(app) (converted); in short: as §1
[14] = Tmax in iv/po dosed mouse plasma by LC-MS/MS analysis; format: ADME, organism-based; in short: as §1
[15] = Apparent oral bioavailability in mouse plasma by LC-MS/MS analysis; format: ADME, organism-based; in short: as §1

SMILES	MIC (Staphylococcus aureus [1]) [µg/mL]	MIC (Enterococcus faecium [2]) [µg/mL]	MIC (Enterococcus faecalis) [µg/mL]	MIC (Streptococcus pneumoniae [3]) [µg/mL]	MIC (Escherichia coli) [µg/mL]	MIC (Pseudomonas aeruginosa) [µg/mL]	other results
COC(=O)c1ccc(CNC2CCN(C(=O)[C@@H](NC(=O)[C@H](CC3CCCC3)CN(O)C=O)C(C)(C)C)CC2)cc1	12.5 (≈ 22.4 µM)	3.1 (≈ 5.55 µM)	6.3 (≈ 11.3 µM)	0.8 (≈ 1.43 µM)	–	–	–
COc1ccc(CNC2CCN(C(=O)[C@@H](NC(=O)[C@H](CC3CCCC3)CN(O)C=O)C(C)(C)C)CC2)cc1	12.5 (≈ 23.6 µM)	1.6 (≈ 3.01 µM)	6.3 (≈ 11.9 µM)	0.8 (≈ 1.51 µM)	–	–	–
CC(C)(C)[C@H](NC(=O)[C@H](CC1CCCC1)CN(O)C=O)C(=O)N1CCC(Nc2ccc3c(c2)OCO3)CC1	6.3 (≈ 11.9 µM)	1.6 (≈ 3.02 µM)	3.1 (≈ 5.84 µM)	0.4 (≈ 0.754 µM)	> 50	> 50	–
CC(=O)Nc1ccc(CNC2CCN(C(=O)[C@@H](NC(=O)[C@H](CC3CCCC3)CN(O)C=O)C(C)(C)C)CC2)cc1	> 50	25 (≈ 44.8 µM)	12.5 (≈ 22.4 µM)	1.6 (≈ 2.87 µM)	–	–	–
CC(C)(C)[C@H](NC(=O)[C@H](CC1CCCC1)CN(O)C=O)C(=O)N1CCC(NCc2ccc3[nH]ccc3c2)CC1	6.3 (≈ 11.7 µM)	6.3 (≈ 11.7 µM)	3.1 (≈ 5.74 µM)	0.8 (≈ 1.48 µM)	> 50	> 50	–
CC(C)(C)[C@H](NC(=O)[C@H](CC1CCCC1)CN(O)C=O)C(=O)N1CCC(Nc2ccc3cn[nH]c3c2)CC1	12.5 (≈ 23.7 µM)	1.6 (≈ 3.04 µM)	6.3 (≈ 12 µM)	0.4 (≈ 0.759 µM)	> 50	> 50	–
CC(C)(C)[C@H](NC(=O)[C@H](CC1CCCC1)CN(O)C=O)C(=O)N1CCC(NCc2ccc3c(c2)OCO3)CC1	6.3 (≈ 11.6 µM)	0.8 (≈ 1.47 µM)	3.1 (≈ 5.69 µM)	1.6 (≈ 2.94 µM)	> 50	> 50	–
CC(C)(C)[C@H](NC(=O)[C@H](CC1CCCC1)CN(O)C=O)C(=O)N1CCC(NCc2ccccc2)CC1	3.1 (≈ 6.19 µM)	0.8 (≈ 1.6 µM)	1.6 (≈ 3.2 µM)	0.8 (≈ 1.6 µM)	> 50	> 50	–
COc1ccc(CNC2CCN(C(=O)[C@@H](NC(=O)[C@H](CC3CCCC3)CN(O)C=O)C(C)(C)C)CC2)c(OC)c1	25 (≈ 44.6 µM)	3.1 (≈ 5.53 µM)	6.3 (≈ 11.2 µM)	0.8 (≈ 1.43 µM)	–	–	–
CC(=O)NC[C@H]1CN(c2ccc(N3CCOCC3)c(F)c2)C(=O)O1 [LINEZOLID]	1.6 (≈ 4.74 µM)	1.6 (≈ 4.74 µM)	0.8 (≈ 2.37 µM)	0.8 (≈ 2.37 µM)	> 50	> 50	ED50 (Staphylococcus aureus [4]): 5 mg/kg; ED50 (Enterococcus faecium [5]): 11.4 mg/kg; ED50 (Streptococcus pneumoniae [6]): 1.5 mg/kg
CC(C)(C)[C@H](NC(=O)[C@H](CC1CCCC1)CN(O)C=O)C(=O)N1CCC(NCc2ccc(O)c(O)c2)CC1	> 50	> 50	> 50	12.5 (≈ 23.5 µM)	–	–	–
CC(C)(C)[C@H](NC(=O)[C@H](CC1CCCC1)CN(O)C=O)C(=O)N1CCC(NCc2cc(F)c(F)cc2F)CC1	1.6 (≈ 2.88 µM)	0.8 (≈ 1.44 µM)	0.8 (≈ 1.44 µM)	0.4 (≈ 0.721 µM)	–	–	pIC50 (Peptide deformylase): 7.52; inhibition [7]: 78%; inhibition [8]: 51%; inhibition [9]: 20%; inhibition [10]: -3%; clearance [11]: 19 mL/min/kg; Vd [12]: 1.71 L/kg; half-life [13]: 63 min; Tmax [14]: 30 min; bioavailability [15]: 95.8%; ED50 (Staphylococcus aureus [4]): 16.6 mg/kg; ED50 (Enterococcus faecium [5]): 13.3 mg/kg; ED50 (Streptococcus pneumoniae [6]): 3 mg/kg
CC(C)(C)[C@H](NC(=O)[C@H](CC1CCCC1)CN(O)C=O)C(=O)N1CCC(NC(=O)c2ccc(C#N)cc2)CC1	–	–	–	–	–	–	clearance [11]: 44 mL/min/kg; Vd [12]: 2.54 L/kg; half-life [13]: 55.2 min; Tmax [14]: 40.2 min; bioavailability [15]: 55.5%
